Sampled rows, rich in hits. Any-hit rate of the full collection: about 3.5%.
MrgX1 ag = human MrgX1 receptor agonism, primary screen; B-score at 10 µM; AID 588627; Q96LB2; 310,000 tested, 0.44% active; MrgX1-HEK293 cells, Fluo-4 calcium fluorescence, agonist mode; active compounds read high;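 active means calcium response B-score plate-corrected fluorescence ratio at least 3 library SD, with starting fluorescence B-score inside 5 SD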
Target sequence (Q96LB2 whole entry, looked up): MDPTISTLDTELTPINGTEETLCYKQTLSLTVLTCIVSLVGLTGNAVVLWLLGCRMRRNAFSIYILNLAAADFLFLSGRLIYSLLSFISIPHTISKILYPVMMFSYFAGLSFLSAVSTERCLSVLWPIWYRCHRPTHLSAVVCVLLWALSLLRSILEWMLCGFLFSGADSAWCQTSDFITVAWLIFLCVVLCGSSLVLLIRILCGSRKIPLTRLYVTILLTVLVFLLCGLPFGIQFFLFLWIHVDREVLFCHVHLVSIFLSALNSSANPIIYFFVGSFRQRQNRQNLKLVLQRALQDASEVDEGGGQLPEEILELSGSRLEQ
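Material: HEK293 cells stably expressing human MrgX1 receptor | Quantity: 15,000 cells per well | Times: Cells plated overnight, dye loaded 0.5 h 37 °C, 0.5 h room temperature | Measured by: Kinetic Fluo-4 NW fluorescence of intracellular calcium | Control set: Positive and negative controls per plate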
MrgX1 allo act = allosterically activates human MrgX1 receptor signaling. Q96LB2. MrgX1-HEK293, Fluo-4 calcium flux, FDSS; active compounds read high. B-score at 10 µM. 310,000 tested, 0.63% active. AID 588675;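 active means plate-corrected calcium response at least 3 library SD above typical, normal starting fluorescence, not activating the receptor alone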;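 further: compound read alongside a low EC10 to EC30 dose of BAM8-22 agonist; peak minus trough fluorescence over baseline measured at the second addition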
MrgX1 antagonist = human MrgX1 receptor antagonism, primary screen; MRGX1-HEK293 calcium flux, Fluo-4, BAM8-22 antagonism; active compounds read low; B-score at 10 µM; 310,000 tested, 1.3% active;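 active means calcium-response B-score plate-corrected more than 3 library SD below zero, starting fluorescence within 5 deviations, no agonist response on first addition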;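 further: peak minus trough fluorescence over baseline after final BAM8-22 challenge near maximal dose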
RGS4 inh = inhibitors of human RGS4 | P49798 | HEK293 M3R/RGS4 inducible, Fluo-4 calcium flux; active compounds read high; triggered by carbachol at its EC20 | B-score at 10 µM | 310,000 tested, 0.45% active | AID 463165;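 active means B-score, a plate-corrected calcium signal, over three deviations above library mean, with baseline fluorescence within five deviations of library mean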;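 further: RGS4 expression induced by doxycycline in cells with stable M3 receptor; B-score is computed from the integrated fluorescence ratio over baseline after carbachol; higher B-score means a larger calcium signal and so more RGS4 inhibition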
Target sequence (P49798 whole entry, looked up): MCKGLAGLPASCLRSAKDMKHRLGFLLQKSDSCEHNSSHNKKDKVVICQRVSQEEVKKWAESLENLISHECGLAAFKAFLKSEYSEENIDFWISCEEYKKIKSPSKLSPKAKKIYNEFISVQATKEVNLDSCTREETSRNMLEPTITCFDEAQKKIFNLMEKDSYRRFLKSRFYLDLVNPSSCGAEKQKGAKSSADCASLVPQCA
RGS4 act = potentiators or activators of RGS4. HEK293 M3R/inducible RGS4, carbachol calcium flux Fluo4; active compounds read low. B-score at 10 µM. 310,000 tested, 0.92% active. AID 463111;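 active means B-score of the integrated calcium signal more than 4 SD below the library mean, with starting fluorescence not abnormally high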;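 further: negative B-score means reduced calcium response which marks RGS4 activation or potentiation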
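test system = M3R-expressing HEK293 line, RGS4 induced by doxycycline | probe or stimulus = carbachol at ECmax as muscarinic agonist stimulus | timing = dye loading 30 min 37 °C, buffer rest 30 min RT | signal = calcium dye Fluo4 fluorescence | evaluation = B score from integrated fluorescence ratio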
MrgX1 ant reconf = human MrgX1 receptor antagonism, re-confirmation screen | shares compounds with MrgX1 antagonist | MrgX1-HEK293, BAM8-22 calcium flux, Fluo-4; active compounds read low | remaining BAM8-22 calcium response % of control (active compounds read low), % at 10 µM | 2,300 tested, 19% active;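 active means remaining agonist calcium response no higher than 100% minus 3 SD of agonist-only control wells, with starting fluorescence near control levels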;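 further: agonist BAM8-22 given at a near maximal EC90 to ECmax level; peak minus minimum fluorescence divided by baseline after agonist addition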
HEK293 Ca flux = MrgX1 antagonist counter-screen hit in parental HEK293 cells | shares compounds with MrgX1 antagonist | Fluo-4 calcium fluorescence, FDSS | fluorescence ratio F(max-min)/F0 at 10 µM | 4,000 tested, 2% active | AID 624111;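 active means duplicate-averaged calcium fluorescence ratio at least three times the standard deviation of buffer wells, a nonspecific response in parental cells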
HEK293 Ca counter = MrgX1 allosteric activator counter-screen hit in parental HEK293 cells | shares compounds with MrgX1 antagonist | AID 624114 | parental HEK293 calcium flux, Fluo-4 fluorescence ratio; active compounds read high | 4,000 tested, 0.4% active | fluorescence ratio F(max-min)/F0 at 10 µM;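 active means calcium fluorescence ratio, averaged over duplicates, at least 3 SD of the buffer-well ratio, meaning a nonspecific response in receptor-free cells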;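 further: untransfected parental HEK293 lacking MrgX1 used as counterscreen for MrgX1 allosteric activators; fluorescence change taken during the second addition on a kinetic imager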
HEK293 Ca cntr2 = counter-screen for MrgX1 activators: effect in parental HEK293 cells | shares compounds with MrgX1 antagonist | Fluo-4 calcium fluorescence (FDSS); active compounds read high | 4,000 tested, 8.7% active | AID 624115 | fluorescence ratio F(max-min)/F0 at 10 µM;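 active means calcium fluorescence ratio at least three times the spread of buffer wells, meaning a non-specific response in parental cells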
A number is an active result; n = inactive; x = no result given.

SMILES | MrgX1 ag | MrgX1 allo act | MrgX1 antagonist | RGS4 inh | RGS4 act | MrgX1 ant reconf | HEK293 Ca flux | HEK293 Ca counter | HEK293 Ca cntr2
COc1cccc(NC(=O)c2nc(SC)ncc2Cl)c1 | n | n | n | n | n | x | x | x | x
Cc1cccc(C)c1NC(=O)NNC(=O)c1cc(C(C)(C)C)nn1Cc1ccccc1 | n | n | n | n | n | x | x | x | x
COc1ccc(-n2nnnc2SCC(=O)c2cccc(OC)c2)cc1 | n | n | -4.6 | n | n | n | n | n | n
CCOc1ccccc1C(=O)NC(C(=O)Nc1cccc(S(N)(=O)=O)c1)C(C)C (stereo unspecified) | n | n | n | n | n | x | x | x | x
CC(=O)Nc1nc(C(=O)O)cs1 | n | n | -4.9 | n | n | 81% | n | n | n
COC(=O)c1sc(NC(=O)CSc2nc3cccnc3n2C)nc1C | n | n | n | n | n | x | x | x | x
CC(=O)Nc1ccnn1C1CCN(C(=O)c2cccc(C)c2C)CC1 | n | n | n | n | n | x | x | x | x
COC(=O)C1CSc2[nH]c(=O)sc2C1c1ccccc1 (stereo unspecified) | n | n | -5.67 | n | n | n | n | n | n
Cc1cc(C(=O)COC(=O)c2ccc3c(c2)NC(=O)CS3)c(C)n1CC1CCCO1 (stereo unspecified) | n | n | -5.91 | n | n | n | n | n | n
Cc1nn(Cc2ccc(F)cc2)c2sc(C(=O)Nc3nccs3)cc12 | n | n | -4.7 | n | n | n | n | n | n
CC(C)Cc1nnc(NC(=O)CCC(=O)N2CCN(c3ccc(F)cc3)CC2)s1 | n | n | n | n | n | x | x | x | x
Cc1ccc(NS(=O)(=O)c2ccc(C(=O)N3CCN(c4ncccn4)CC3)cc2)cc1 | n | n | -5.4 | n | n | n | n | n | n
CCC(C)NCCOc1cccc(Br)c1 (stereo unspecified) | n | n | -4.97 | n | n | n | n | n | n
CCOC(=O)c1oc2ccccc2c1CSc1nnnn1-c1ccc(OC)cc1 | n | n | -7.1 | n | n | n | n | n | n
O=C(CSc1nnnn1-c1cccnc1)Nc1ccccc1F | n | n | n | n | n | x | x | x | x
COc1cccc(OC)c1C(=O)Nc1ccccc1N1CCCC1 | n | n | n | n | n | x | x | x | x
COc1cc(/C=C2\C(=N)N3N=C(S(=O)(=O)CC(C)C)SC3=NC2=O)ccc1OC(=O)c1ccco1 | n | n | n | n | n | x | x | x | x
Cc1cccc(NS(=O)(=O)c2ccc(C(=O)NCC(c3ccccc3)N(C)C)cc2)c1C (stereo unspecified) | n | n | -5.19 | n | n | 85.1% | n | n | n
Cc1c(C(=O)N2CCN(c3ncccn3)CC2)sc2nc3n(c(=O)c12)CCCC3 | n | n | -7.4 | n | n | n | n | n | n
Cc1nc2ccc(NC(=O)Cc3ccc4c(c3)OCCO4)cc2s1 | n | n | -6.8 | n | n | n | n | n | n
O=C(Nc1ccc(Cl)c(Cl)c1)Nc1ccccc1NS(=O)(=O)c1cccs1 | n | n | -7.3 | n | n | 74% | n | n | n
CCOC(=O)c1ccc(NC(=O)CN2CCN(C(=O)C3CCCO3)CC2)cc1 (stereo unspecified) | n | n | -6.3 | n | n | n | n | n | n
COC(=O)c1ccc(Cn2nc(C)c([N+](=O)[O-])c2C)o1 | n | n | n | n | n | x | x | x | x
O=C(O)[C@H](Cc1ccccc1)N1C(=O)c2c(Cl)c(Cl)c(Cl)c(Cl)c2C1=O | n | n | -8.6 | n | n | n | n | n | n
CC(=O)NCCc1nc2cc(NC(=O)COc3ccc(C)cc3)ccc2n1C | n | n | -6.7 | n | n | n | n | n | n
SMILES | MrgX1 ag | MrgX1 allo act | MrgX1 antagonist | RGS4 inh | RGS4 act | MrgX1 ant reconf | HEK293 Ca flux | HEK293 Ca counter | HEK293 Ca cntr2
Cc1ccccc1-c1nnnn1C1CCS(=O)(=O)C1 (stereo unspecified) | n | n | -6.38 | n | n | n | n | n | n
Cc1ccc(CN2CCCNC2=O)cc1 | n | n | -4.9 | n | n | n | n | n | n
COc1ccccc1Nc1nc(N)nc(CSC(=S)N2CCCCC2C)n1 (stereo unspecified) | n | n | n | n | n | x | x | x | x
O=C(c1ccc(C(=O)N2CCCc3ccccc32)s1)N1CCCc2ccccc21 | n | n | n | n | n | x | x | x | x
O=C(COc1ccc2ccccc2c1Br)Nc1ncn[nH]1 | n | n | -4.5 | n | n | n | n | n | n
O=C(c1ccc(S(=O)(=O)N2CCCC2)cc1)N1CCCCC1 | n | n | n | n | n | x | x | x | x
CCOC(=O)CN1C(=O)NC(C)(c2ccc(OC(F)F)cc2)C1=O (stereo unspecified) | n | n | n | n | n | x | x | x | x
COC(=O)C1=C(O)/C(=C/c2cccc(OC)c2O)N=C1C | n | n | n | n | n | x | x | x | x
CCCn1nnnc1SCC(=O)NCc1ccc(OC)cc1 | n | n | -6.8 | n | n | n | n | n | n
COc1cccc(NC(=O)c2nc(S(C)(=O)=O)ncc2Cl)c1 | n | n | -5.5 | n | n | n | n | n | n
CN(C)C1=NC[C@H](Cc2ccccc2)N1CCCC1CCCC1 | n | n | -5.6 | x | x | n | n | n | n
COC(=O)c1cc2c(ccn2-c2ccc(F)cc2)n1Cc1ccc(OC)cc1 | n | n | n | n | n | x | x | x | x
CCCc1nnc(SCc2ccc(OCC)cc2)n1N | n | n | -4.53 | n | n | n | n | n | n
Cc1ccc2cc(CN(Cc3cccs3)Cc3nnnn3CC3CCCO3)c(=O)[nH]c2c1 (stereo unspecified) | n | n | -4.77 | n | n | n | n | n | n
Cc1oc2c(CN(C)C)c(O)ccc2c(=O)c1-c1ccc2ccccc2n1 | n | n | -8.6 | n | n | n | n | n | n
COc1ccc(C)cc1NC(=O)CNc1ccc(C(C)=O)cc1 | n | n | n | n | n | x | x | x | x
O=C(Cn1ccc2cc(S(=O)(=O)N3CCCC3)ccc21)NCc1ccco1 | n | n | -4.6 | n | n | n | n | n | n
CN1C(=O)CSC1=S | n | n | n | n | n | x | x | x | x
COc1ccc(/C=N/n2c(N)nc3ccccc32)cc1OC | n | n | -8.6 | x | x | n | n | n | n
CCc1nnc(NS(=O)(=O)c2ccc(NC(=S)NC(=O)/C=C/c3ccccc3)cc2)s1 | n | n | n | n | n | x | x | x | x
Cc1cc(=O)oc2c(C)c(OC(C)C(=O)NC(Cc3c[nH]c4ccc(O)cc34)C(=O)O)ccc12 (stereo unspecified) | n | n | -5.5 | n | n | n | n | n | n

Screening data (PubChem BioAssay)
